According to ChEMBL document CHEMBL4819082, “Ximaoglaucumins A - F, new cembranoids with anti-inflammatory activities from the South China Sea soft coral Sarcophyton glaucum” (Bioorg Med Chem, 2021):

Key:
BV-2 [1] = experiment: Antiinflammatory activity against mouse BV2 cells assessed as reduction in LPS-induced NO production at 10 uM incubated for 2 hrs followed by LPS stimulation and measured after 24 hrs by Griess reagent based assay relative to control; type: functional; conditions: BV-2, 26 h
Summary of the method: (§1)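 BV-2 cells were seeded at 2.0×10^5 cells/mL in DMEM high-glucose with 10% FBS and grown 24 h at 37 °C, 5% CO₂. They were pretreated with compound for 2 h, then exposed to LPS at 100 ng/mL for 24 h. Medium was mixed 1:1 with Griess buffer for 15 min at room temperature and read at 540 nm. Nitrite came from a sodium nitrite standard curve and was normalized to the LPS-group mean (100%).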

[2] = Cytotoxicity against mouse BV2 cells assessed as cell viability at 10 uM measured after 24 hrs by MTT assay; type: cell-based, BV-2; conditions: read-out: Activity
Summary of the method: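 BV-2 cells were seeded at 1.25×10^4 cells/mL and grown 24 h at 37 °C, 5% CO₂. They were then exposed to compound for 24 h, with 0.5 mg/mL MTT added for the final 3 h. Absorbance was read at 490 nm, and viability was normalized to the untreated control mean (100%).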

BV-2 [3] = experiment: Antiinflammatory activity against mouse BV2 cells assessed as reduction in LPS-induced IL-6 mRNA expression incubated for 2 hrs followed by LPS stimulation and measured after 6 hrs by qRT-PCR analysis; type: functional, cell-based; conditions: time 8.0 hrs
Summary of the method: (§2)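 BV-2 microglia were seeded at 1 × 10⁵ cells/mL, pretreated with compound for 2 h, then given LPS at 100 ng/mL for 6 h. Total RNA was extracted with Trizol and reverse-transcribed to cDNA, and IL-1β or IL-6 transcripts were quantified.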

BV-2 [4] = experiment: Antiinflammatory activity against mouse BV2 cells assessed as reduction in LPS-induced IL-1beta mRNA expression incubated for 2 hrs followed by LPS stimulation and measured after 6 hrs by qRT-PCR analysis; type: functional, cell-based; conditions: time 8.0 hrs; summary of the method: as §2
BV-2 [5] = experiment: Antiinflammatory activity against mouse BV2 cells assessed as reduction in LPS-induced NO production at 20 uM incubated for 2 hrs followed by LPS stimulation and measured after 24 hrs by Griess reagent based assay relative to control; type: functional; conditions: BV-2, 26 h; summary of the method: as §1

SMILES	NO production (% of LPS) at 10 µM (BV-2 [1]) [%]	viability at 24 h, 10 µM [2] [%]	inhibition (BV-2 [3])	inhibition (BV-2 [4])	NO production (% of LPS) at 20 µM (BV-2 [5]) [%]
CC(=O)OC/C1=C\CC/C(C)=C/CC[C@](C)(O)[C@H]2C=C(C(C)C)[C@H](C1)O2	92.7	102	–	–	–
C=C1CC/C=C(\C)C[C@H](OC(C)=O)/C(C(C)C)=C\C=C(/C)CC[C@H]1O	74.5	108	–	–	–
C/C1=C\CC[C@](C)(O)[C@H]2C=C(C(C)C)[C@H](C/C(C)=C/CC1)O2	82	99.2	–	–	–
C/C1=C\CC[C@](C)(O)/C=C/[C@H](C(C)C)CC/C(C)=C/CC1	76.5	106	–	–	–
C/C1=C\C=C(\C(C)C)[C@@H](O)C/C(C)=C/CC/C(C)=C/CC1	67.8	106	Dose-Dependent Effect	Dose-Dependent Effect	–
C/C1=C\C=C(\C(C)C)CC/C(C)=C/CCC(C)(O)/C=C/C1 (stereo unspecified)	80.2	101	–	–	–
C/C1=C\C=C(\C(C)C)[C@@H](O)C[C@]2(C)O[C@H]2CC/C(C)=C/CC1	77.9	101	–	–	–
C=C1C[C@H](O)/C(C(C)C)=C\C=C(/C)CC/C=C(\C)CC[C@@H]1OO	74.2	103	–	–	–
C=C1C[C@H](O)/C(C(C)C)=C\C=C(/C)CC/C=C(\C)CC[C@H]1O	75.9	96	–	–	–
C/C1=C\C=C(\C(C)C)[C@@H](O)[C@H](O)/C(C)=C/CC/C(C)=C/CC1	68.7	101	Dose-Dependent Effect	Dose-Dependent Effect	–
CC(=O)O[C@H]1C/C(C)=C/CCC(C)(O)/C=C/C/C(C)=C/C=C\1C(C)C (stereo partly specified)	74.4	97.2	–	–	–
C/C1=C\CC/C(C)=C/C=C(/C(C)C)[C@@H](O)C[C@](C)(O)/C=C/C1	79.5	95.2	–	–	–
Oc1ccc(/C=C/c2cc(O)cc(O)c2)cc1 [RESVERATROL]	–	–	–	–	74.3
C/C1=C\CC/C(C)=C/C=C(/C(C)C)[C@@H](O)C[C@@](C)(OO)/C=C/C1	85.3	104	–	–	–
C/C1=C\C=C(\C(C)C)CC/C(C)=C/CC/C(C)=C/CC1	85.5	100	–	–	–
C/C1=C/C=C(/C(C)C)[C@@H](O)C/C(C)=C/CC/C(C)=C/CC1	88.8	103	–	–	–
C/C1=C\[C@H]2O[C@](C)(CC[C@H]2C(C)C)[C@@H](O)CC/C(C)=C/CC1	87.2	99.9	–	–	–
C=C1CC/C=C(\C)C[C@H](O)/C(C(C)C)=C\C=C(/C)CC[C@H]1O	84.6	102	–	–	–
CC(=O)OC/C1=C\CC/C(C)=C/CC/C(C)=C/C=C(/C(C)C)[C@@H](O)C1	71.3	111	–	–	–
